Experimental data reported in ChEMBL document CHEMBL1147230, “Novel oxylipin metabolites from the brown alga Eisenia bicyclis” (2003).

Assays:
Assay type in all cases: functional
[1] = system: Staphylococcus aureus; test: Antibacterial activity against Staphylococcus aureus after 12 hrs relative to vancomycin
How it was run: (§1)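 Paper disk diffusion: 0.1 mg sample loaded per disk, incubated on bouillon culture medium at 37 °C. Inhibition zone diameter measured after 12 h. Activity expressed relative to a vancomycin standard disk (0.1 mg).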

[2] = system: Bacillus subtilis; test: Antibacterial activity against Bacillus subtilis after 12 hrs relative to vancomycin; how it was run: as §1
[3] = system: Bacillus subtilis; test: Antibacterial activity against Bacillus subtilis after 12 hrs
How it was run: (§2)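 Paper disk diffusion: 0.1 mg sample loaded per disk, incubated in bouillon culture medium at 37 °C for 12 h, then inhibition zone diameter measured. Activity expressed relative to vancomycin standard (0.1 mg per disk).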

[4] = system: Staphylococcus aureus; test: Antibacterial activity against Staphylococcus aureus after 12 hrs; how it was run: as §2

`CC[C@H]1O[C@@H]2[C@@H](/C=C\C/C=C\CCCCC(=O)O)[C@H]1C[C@H]2Cl` gave an Activity [1] of 0.4 and an Activity [2] of 0.43.
For `CC[C@@H]1OC(=O)CCCC/C=C\C/C=C\[C@H]2[C@H]1C[C@@H]1O[C@H]21` [ECKLONIALACTONE A], the Activity [1] was 0.41 and the Activity [2] was 0.3.
For `CC[C@H](Cl)[C@@H]1C[C@@H]2O[C@@H]2[C@H]1/C=C\C/C=C\CCCCC(=O)O` [EGREGIACHLORIDE A], the Activity [1] was 0.47 and the Activity [2] was 0.35.
`CC[C@@H]1OC(=O)CCCC/C=C\C/C=C\[C@@H]2[C@@H](O)[C@H](Cl)C[C@H]21` [EISENIACHLORIDE A] gave an Activity [1] of 0.38 and an Activity [2] of 0.36.
For `CC[C@@H]1OC(=O)CCCCCCC/C=C\[C@@H]2[C@@H](O)[C@H](Cl)C[C@H]21` [EISENIACHLORIDE B], the Activity [1] was 0.53 and the Activity [2] was 0.31.
With `CC[C@@H]1OC(=O)CCC/C=C\C/C=C\C/C=C\[C@@H]2[C@@H](O)[C@H](Cl)C[C@H]21` [EISENIACHLORIDE C] the Activity [1] was 0.34 and the Activity [2] was 0.29.
With `CC[C@@H]1OC(=O)CCCCCCC/C=C\[C@@H]2[C@@H](O)[C@H](I)C[C@H]21` [EISENIAIODIDE B] the Activity [1] was 0.47 and the Activity [2] was 0.28.
`CN[C@H](CC(C)C)C(=O)N[C@H]1C(=O)N[C@@H](CC(N)=O)C(=O)N[C@H]2C(=O)N[C@H]3C(=O)N[C@H](C(=O)N[C@H](C(=O)O)c4cc(O)cc(O)c4-c4cc3ccc4O)[C@H](O)c3ccc(c(Cl)c3)Oc3cc2cc(c3O[C@@H]2O[C@H](CO)[C@@H](O)[C@H](O)[C@H]2O[C@H]2C[C@](C)(N)[C@H](O)[C@H](C)O2)Oc2ccc(cc2Cl)[C@H]1O` [VANCOMYCIN] was tested, and the “inhibition zone (IZ)” value [3] was 26.8 mm, the Activity [1] was 1 and the Activity [2] was 1. The “inhibition zone (IZ)” value [4] was 34.6 mm.
